An excerpt weighted towards active compounds, which were near 2.6% of everything screened.
SENP6 inh: blocks the human protease SENP6; AID 2599; actives 1.8% (n = 330,000); inhibition, % at 10 µM; Recombinant SENP6 catalytic domain, aminoluciferin luminescence; Q9GZR1;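 active = inhibition above about 50% at the single tested dose, limit read from the data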;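 note: plate controls were DMSO wells with enzyme for no effect and DMSO wells lacking enzyme for full effect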
Platelet DG rel: modulates dense granule release in human platelets; human platelet-rich plasma, SFLLRN dense granule ATP release, luminescence; inhibition, %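 (compounds screened at 7.5 µM in platelet-rich plasma)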; actives 0.22% (n = 300,000);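 active = mean replicate score, as percent of positive control, at or above 50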
SENP7 block: inhibitors of human SENP7 protease | AID 434973 | inhibition, % at 5 µM | recombinant SENP7, Z-RLRGG-aminoluciferin luminescence, 40 min | actives 1.5% (n = 330,000);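 active = inhibition above about 50% at the single test dose, limit read from the data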;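 note: plate controls were DMSO with enzyme for no effect and no enzyme buffer wells for full effect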
Target sequence (Q9BQF6 706-1050 limits assumed): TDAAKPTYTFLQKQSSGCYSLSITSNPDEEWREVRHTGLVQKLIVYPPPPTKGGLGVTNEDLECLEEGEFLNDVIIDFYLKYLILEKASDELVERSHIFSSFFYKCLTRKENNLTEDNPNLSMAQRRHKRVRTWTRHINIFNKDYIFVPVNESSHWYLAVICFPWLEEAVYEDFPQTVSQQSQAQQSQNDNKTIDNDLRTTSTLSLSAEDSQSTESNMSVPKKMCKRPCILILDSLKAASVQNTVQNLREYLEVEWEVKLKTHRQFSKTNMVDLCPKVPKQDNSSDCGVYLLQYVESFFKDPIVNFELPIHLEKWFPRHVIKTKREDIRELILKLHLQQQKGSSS
SENP8 block-1: SENP8 (human) protease inhibition. Q96LD8. recombinant SENP8, Nedd8 substrate fluorescence. inhibition, % at 20 µM. actives 0.64% (n = 360,000). AID 602440; in the data active = inhibition mostly above about 40%, no sharp cut-off; inactive = mostly below about 27%
SENP1 FRET inh: SENP1 (human) catalytic domain inhibition. Q9P0U3. recombinant SENP1 catalytic domain, CyPet-SUMO1-YPet FRET cleavage. inhibition, % at 10 µM. actives 0.21% (n = 360,000);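 active = inhibition at least 30% at 10 µM, raw YFP signal under a set limit, fluorescence ratio 0.5 to 1.5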;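 note: 0% = enzyme with DMSO and 100% = no enzyme wells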
Target sequence (Q9P0U3 419-644 limits assumed): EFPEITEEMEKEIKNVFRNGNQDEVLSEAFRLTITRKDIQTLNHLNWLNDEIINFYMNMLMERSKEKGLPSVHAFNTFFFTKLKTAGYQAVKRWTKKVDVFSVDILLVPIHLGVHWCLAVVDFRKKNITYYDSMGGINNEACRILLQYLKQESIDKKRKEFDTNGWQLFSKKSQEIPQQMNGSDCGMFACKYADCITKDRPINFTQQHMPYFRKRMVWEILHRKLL
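Material – human SENP1 catalytic domain · Input – SENP1 enzyme, 20 pM final · Compound dosing – single concentration of 10 µM compound, 0.5% DMSO final · Timing – enzyme reaction for 50 min at room temperature, dark · Measured by – FRET fluorescence in CFP and YFP emission channels · Control set – no-enzyme wells low, DMSO-plus-enzyme wells high control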
SENP8 block-2: SENP8 protease inhibition. Q96LD8. purified SENP8, Z-RLRGG-aminoluciferin cleavage, luminescence. inhibition, % at 10 µM. actives 1.2% (n = 330,000); in the data active = inhibition above about 50%
SENP8 inh conf: confirmation of human SENP8 protease inhibitors; shares compounds with SENP8 block-1; purified SENP8, Nedd8-AMC/pro-Nedd8 cleavage fluorescence, 30 min; inhibition, % at 25 µM; actives 15% (n = 1,400); AID 624319; in the data active = inhibition mostly above about 39%, no sharp cut-off; inactive = mostly below about 34%
The depositor's hits bear a star; x = no result given.

SMILES	SENP6 inh	Platelet DG rel	SENP7 block	SENP8 block-1	SENP1 FRET inh	SENP8 block-2	SENP8 inh conf
COc1ccc(CNC(=O)Cn2cc([N+](=O)[O-])cn2)cc1	-31.6	-1.6	-6.3	43.5*	-0.7	-5.5	-10.6
CCc1nnc2c3cnn(-c4ccccc4)c3ncn12	-3.6	-8.2	-1.4	-235.4	-2.9	-7.5	x
CC(C(=O)N1CCc2ccccc21)N1CCN(Cc2ccc(Cl)cc2)CC1 (stereo not given)	-15.0	-21.6	-1.7	8.0	-0.5	-1.4	x
COc1ccccc1CNc1nc(NCc2ccc3occc3c2)c2sccc2n1	x	x	x	-47.5	2.2	x	x
O=C(Oc1ccccc1)c1ccccc1	x	x	x	1.5	-0.4	x	x
O=C(Nc1nc2ccccc2[nH]1)c1cccc([N+](=O)[O-])c1	1.8	15.7	26.4	5.1	-3.1	-12.6	x
O=[N+]([O-])c1cc(Cl)ccc1NCCNc1ncc(C(F)(F)F)cc1Cl	-16.7	1.6	2.8	43.3*	8.4	-0.2	12.8
CCOC(=O)c1ccc(N2CSC3=C(C#N)C(c4ccc(OC)cc4OC)CC(=O)N3C2)cc1 (stereo not given)	-14.1	4.8	13.0	51.5*	-0.2	-7.0	11.8
Cc1ccc(-n2cnc(N)c2C(=O)c2cccc([N+](=O)[O-])c2)cc1	-3.8	0.1	1.6	54.8*	3.6	3.6	11.8
COc1ccc(Br)cc1C1CC(=O)N2CN(Cc3ccccc3)CSC2=C1C#N (stereo not given)	15.9	1.9	19.3	67.7*	-8.8	31.1	1.1
Cc1ccc(S(=O)(=O)NC2CCCC2)cc1C	-6.1	x	-8.2	25.3	1.1	-1.8	x
CCC1(CC)NC(=O)N(CC(=O)Nc2ccc(OCc3ccccc3)cc2)C1=O	0.0	x	0.1	11.6	1.2	2.2	x
CC(C)CNC(=O)c1[nH]c(C(F)(F)F)nc1-c1ccccc1	x	x	x	27.2	2.7	x	x
CCCOC(=O)c1cccc(NC(=O)C(C)(C)C)c1	13.8	-6.3	4.1	42.5*	0.1	0.6	-2.4
Clc1ccc(/C=C/c2ncc3ccccn23)cc1	-6.0	19.5	-3.4	-445.4	-33.7	-6.1	x
CCOCCCNC(=O)C1CCCN(S(=O)(=O)CC)C1 (stereo not given)	-0.2	-0.4	-0.9	45.5*	0.9	-2.4	-4.0
Cc1ccc(C(=O)NCCC(=O)NCc2ccco2)cc1	-0.4	-15.5	5.1	-0.8	1.5	7.3	x
CC(C)[C@@H](C(=O)N[C@@H](C(=O)O)c1ccccc1)N1C(=O)N2CCc3c([nH]c4ccccc34)[C@@]2(C)C1=O	-15.0	14.2	-4.3	43.5*	1.8	-10.0	17.6
COc1ccc(Br)cc1C1CC(=O)N2CN(C)CSC2=C1C#N (stereo not given)	-1.7	-1.2	15.7	65.1*	-19.5	1.3	0.7
COc1cc2c(C#N)c(N3CCN(c4ccccc4OC)CC3)nc(N)c2c(N)n1	15.5	0.1	12.1	-401.8	-32.1	-0.2	x
COc1ccc(Br)c(C(=O)OCC(=O)N2CCC(Cc3ccccc3)CC2)c1	-3.4	x	-9.0	41.7*	-0.1	-6.6	7.2
O=C(Nc1cnn(Cc2c(Cl)cccc2Cl)c1)C(c1ccccc1)c1ccccc1	-14.9	1.0	-0.3	15.7	-0.5	-0.6	x
CC(C)[C@@H](C(=O)NC1CC1)N1C(=O)N2CCc3c([nH]c4ccccc34)[C@@]2(C)C1=O	-0.4	15.7	-2.2	51.1*	-2.2	1.3	6.5
NC(=O)CC(NC(=O)c1ccccc1)C(=O)O (stereo not given)	-13.8	-1.0	-18.8	42.4*	0.0	-6.0	18.5
Cc1ccc(OCc2ccc(C(=O)Nc3ccc(C(N)=O)cc3)o2)c([N+](=O)[O-])c1	-6.3	0.6	-1.7	-1.4	-0.1	1.6	x
SMILES	SENP6 inh	Platelet DG rel	SENP7 block	SENP8 block-1	SENP1 FRET inh	SENP8 block-2	SENP8 inh conf
COc1ccc(NC(=O)[C@@H](NC(=O)N2C[C@H]3C[C@@H](C2)c2cccc(=O)n2C3)C(C)C)cc1OC	4.5	-1.0	-3.8	45.1*	-0.5	3.9	10.1
CC(C)[C@@H](C(=O)NCC1CCCO1)N1C(=O)N2CCc3c([nH]c4ccccc34)[C@@]2(C)C1=O (stereo not given in full)	-7.7	15.4	-19.8	50.9*	-3.8	-10.0	12.9
Cc1ccsc1/C=N/NC(=O)CO	-2.3	-3.2	-2.2	0.0	-1.4	-5.2	x
CCC(C)Nc1nc(N)c([N+](=O)[O-])c(Nc2cc(OC)ccc2OC)n1 (stereo not given)	2.8	-4.2	9.3	45.2*	1.1	10.9	31.0
CC1CCCCN1C(=S)NCCc1ccccc1 (stereo not given)	-14.8	x	-1.4	7.2	3.8	-7.4	x
CCN(Cc1ccccc1)c1ccc(/C=C(\C#N)c2ccccn2)cc1	43.4	7.9	34.7	4.5	-25.6	6.9	x
COc1ccc(NS(=O)(=O)NC(=O)c2c(C)n(C)c3ccccc23)cc1	-10.4	-2.5	-13.5	39.1*	-1.8	-5.1	13.7
Cc1ccc2[nH]c3c(c2c1)SC(C)(C)CC3=O	-5.2	1.4	-4.6	-362.1	-37.9	-5.8	x
Cc1ccc(N2C(=O)c3ccc(N)cc3C2=O)cc1	13.1	0.5	23.3	-104.1	-25.8	5.3	x
COc1ccc(NC(=O)CN(C)C(=O)CSCC(=O)Nc2ccc(C)cc2)cc1	-7.6	-15.7	-18.8	53.1*	-1.1	-13.8	7.8
Cc1ccccc1Nc1cccc2nonc12	1.3	-1.9	1.7	44.9*	-31.0	-6.4	33.9
COC(=O)C(Cc1ccc(O)cc1)NC(=O)c1ccc2c(c1)OCCO2 (stereo not given)	15.8	-8.6	-3.6	11.3	2.9	-11.9	x
Cc1ccc(OC(C)C(=O)N(Cc2cccs2)C2CCS(=O)(=O)C2)cc1C (stereo not given)	5.2	-27.7	6.0	41.0*	1.4	-10.6	7.8
NC(=O)c1ccc(N=C2C(=O)Nc3ccc([N+](=O)[O-])cc32)cc1	32.6	6.4	-2.8	85.5*	3.9	6.9	100.0*
CS(=O)(=O)N(CC(=O)NCC1CCCO1)c1ccc(F)c(Cl)c1 (stereo not given)	-9.3	-1.0	-12.3	51.2*	1.4	-6.3	7.2
O=Cc1nccc2ccccc12	x	x	x	-8.6	-3.7	x	x

Screening data from PubChem BioAssay.
